The target of one test is Histone deacetylase 3 (Homo sapiens, UniProt O15379).
For test [1], the species on record is Homo sapiens. The experiment in a line: Selectivity index, ratio of IC50 for human HDAC10 to IC50 for human HDAC6.
The species entered for test [2] is Homo sapiens. As to the kind of experiment: Selectivity index, ratio of IC50 for human HDAC1 to IC50 for human HDAC6.
For test [3], the target named is T1, Protein deacetylase HDAC6 (Mus musculus) (UniProt Q9Z2V5).
T1 sequence (whole entry): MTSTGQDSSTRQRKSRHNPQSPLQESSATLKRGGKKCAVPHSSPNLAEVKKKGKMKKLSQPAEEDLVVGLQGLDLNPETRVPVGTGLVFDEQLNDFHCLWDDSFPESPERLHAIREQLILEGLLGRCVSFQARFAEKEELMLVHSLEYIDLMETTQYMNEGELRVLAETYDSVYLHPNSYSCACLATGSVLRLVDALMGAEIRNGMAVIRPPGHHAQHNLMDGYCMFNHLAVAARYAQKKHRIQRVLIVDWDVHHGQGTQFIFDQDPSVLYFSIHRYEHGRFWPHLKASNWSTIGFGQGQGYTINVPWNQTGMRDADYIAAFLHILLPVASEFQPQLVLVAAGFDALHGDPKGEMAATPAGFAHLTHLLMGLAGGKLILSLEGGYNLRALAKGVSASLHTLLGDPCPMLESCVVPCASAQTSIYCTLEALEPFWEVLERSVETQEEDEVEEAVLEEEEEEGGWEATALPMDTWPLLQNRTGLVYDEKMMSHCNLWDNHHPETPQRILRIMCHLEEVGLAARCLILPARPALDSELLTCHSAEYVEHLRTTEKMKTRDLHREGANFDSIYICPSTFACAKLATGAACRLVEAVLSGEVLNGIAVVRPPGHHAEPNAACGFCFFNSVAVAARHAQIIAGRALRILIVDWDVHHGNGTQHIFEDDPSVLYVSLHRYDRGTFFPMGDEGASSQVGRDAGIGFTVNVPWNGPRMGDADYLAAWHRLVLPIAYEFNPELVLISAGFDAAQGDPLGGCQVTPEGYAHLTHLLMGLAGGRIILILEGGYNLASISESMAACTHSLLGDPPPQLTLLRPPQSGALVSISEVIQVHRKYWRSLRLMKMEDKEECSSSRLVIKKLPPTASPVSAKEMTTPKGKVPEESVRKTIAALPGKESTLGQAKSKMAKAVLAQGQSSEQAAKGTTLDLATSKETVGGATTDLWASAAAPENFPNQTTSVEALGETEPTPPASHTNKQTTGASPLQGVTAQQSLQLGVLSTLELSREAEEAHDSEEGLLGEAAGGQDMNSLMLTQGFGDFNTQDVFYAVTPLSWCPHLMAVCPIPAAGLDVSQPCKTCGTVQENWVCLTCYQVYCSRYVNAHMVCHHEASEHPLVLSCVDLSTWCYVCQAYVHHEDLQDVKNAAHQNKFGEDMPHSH
The experiment in a line: Inhibition of HDAC6 in mouse Neuro-2a cells transfected with pCAX FLAG APP and pRK5-EGFP-Tau P301L plasmids assessed as inhibition of Tau P301L mutant phosphorylation at Ser396 residue at 1 uM after 24 hrs by Western blot analysis. The test is classed as cell-based. In a few lines:
(§1)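 SH-SY5Y or Neuro-2a cells cotransfected 24 h with pCAX APP695 and pRK5-EGFP-Tau P301L, then treated 24 h at 1 µM. 20 µg lysate protein immunoblotted for APP and phospho-tau Ser396/Ser404. Mean ± STD of three independent experiments; Student's t-test.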

Test [4] concerns the target T2, Protein deacetylase HDAC6 (Homo sapiens) (UniProt Q9UBN7).
T2 sequence (whole entry): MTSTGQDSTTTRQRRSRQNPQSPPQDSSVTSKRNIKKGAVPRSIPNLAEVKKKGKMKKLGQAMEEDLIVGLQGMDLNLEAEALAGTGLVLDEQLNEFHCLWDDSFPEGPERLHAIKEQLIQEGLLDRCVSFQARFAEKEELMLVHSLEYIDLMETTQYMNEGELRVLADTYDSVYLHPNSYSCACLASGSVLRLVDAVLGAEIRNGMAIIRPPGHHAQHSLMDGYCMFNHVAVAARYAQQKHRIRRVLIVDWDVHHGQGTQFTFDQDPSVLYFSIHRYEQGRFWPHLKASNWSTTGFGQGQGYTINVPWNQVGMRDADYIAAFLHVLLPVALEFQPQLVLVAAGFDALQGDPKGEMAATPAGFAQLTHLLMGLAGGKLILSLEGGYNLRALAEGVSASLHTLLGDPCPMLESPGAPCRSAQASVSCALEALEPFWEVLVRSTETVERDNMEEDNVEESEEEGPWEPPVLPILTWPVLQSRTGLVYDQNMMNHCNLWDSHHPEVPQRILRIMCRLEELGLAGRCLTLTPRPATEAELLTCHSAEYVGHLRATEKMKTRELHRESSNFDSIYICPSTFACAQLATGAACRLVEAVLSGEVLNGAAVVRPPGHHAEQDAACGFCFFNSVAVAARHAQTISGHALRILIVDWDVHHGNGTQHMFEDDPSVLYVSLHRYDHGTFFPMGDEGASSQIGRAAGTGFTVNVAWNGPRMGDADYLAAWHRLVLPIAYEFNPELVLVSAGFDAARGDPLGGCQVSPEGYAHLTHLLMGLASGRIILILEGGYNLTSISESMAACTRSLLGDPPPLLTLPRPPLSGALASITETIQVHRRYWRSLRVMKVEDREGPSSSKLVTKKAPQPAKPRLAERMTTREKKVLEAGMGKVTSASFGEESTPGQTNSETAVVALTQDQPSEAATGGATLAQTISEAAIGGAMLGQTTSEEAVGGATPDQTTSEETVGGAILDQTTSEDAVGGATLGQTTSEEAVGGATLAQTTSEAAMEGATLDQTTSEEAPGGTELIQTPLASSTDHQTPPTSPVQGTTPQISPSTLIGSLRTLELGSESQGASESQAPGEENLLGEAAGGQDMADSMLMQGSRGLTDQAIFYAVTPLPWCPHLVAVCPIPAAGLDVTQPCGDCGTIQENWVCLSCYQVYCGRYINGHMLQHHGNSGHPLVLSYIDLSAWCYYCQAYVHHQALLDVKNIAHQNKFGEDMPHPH
As to the kind of experiment: Inhibition of HDAC6 in human SH-SY5Y cells transfected with pCAX FLAG APP and pRK5-EGFP-Tau P301L plasmids assessed as inhibition of Tau P301L mutant phosphorylation at Ser396 residue at 1 uM after 24 hrs by Western blot analysis. The test is classed as cell-based. An outline of the steps: as §1

The target in test [5] is T3, Protein deacetylase HDAC6 (Homo sapiens, UniProt Q9UBN7).
T3 sequence (Q9UBN7 whole entry): T2 sequence (whole entry)
The experiment in a line: Inhibition of human HDAC6 using RHKKAc peptide as substrate.

Test [6] is filed under the species Homo sapiens. The experiment in a line: Selectivity index, ratio of IC50 for human HDAC2 to IC50 for human HDAC6.
For another test, the target named is Histone deacetylase 1 (Homo sapiens, UniProt Q13547). The experiment in a line: Inhibition of human HDAC1 using RHKKAc peptide as substrate.
Sequence of Histone deacetylase 1 (Q13547 whole entry): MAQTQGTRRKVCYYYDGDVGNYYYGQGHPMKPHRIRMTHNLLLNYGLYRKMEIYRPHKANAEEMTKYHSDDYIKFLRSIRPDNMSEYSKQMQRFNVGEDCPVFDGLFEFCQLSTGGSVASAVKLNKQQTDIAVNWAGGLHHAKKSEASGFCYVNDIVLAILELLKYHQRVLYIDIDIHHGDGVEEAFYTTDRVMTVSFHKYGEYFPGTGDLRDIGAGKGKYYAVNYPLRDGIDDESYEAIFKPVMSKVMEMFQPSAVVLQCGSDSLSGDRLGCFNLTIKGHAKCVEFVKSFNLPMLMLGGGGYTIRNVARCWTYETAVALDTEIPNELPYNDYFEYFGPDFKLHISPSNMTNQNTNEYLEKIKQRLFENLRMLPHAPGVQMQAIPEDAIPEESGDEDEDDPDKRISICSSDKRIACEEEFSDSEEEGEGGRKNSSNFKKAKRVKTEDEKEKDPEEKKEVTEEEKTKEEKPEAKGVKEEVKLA

This note sets out measurements from ChEMBL document CHEMBL4196108, “5-Aroylindoles Act as Selective Histone Deacetylase 6 Inhibitors Ameliorating Alzheimer's Disease Phenotypes” (J Med Chem, 2018).

Each structure is given as a SMILES string. Active and inactive are the calls of the source. The calls are words filed in the database; no cut-off is given here.

Sequence of Histone deacetylase 3 (O15379 whole entry): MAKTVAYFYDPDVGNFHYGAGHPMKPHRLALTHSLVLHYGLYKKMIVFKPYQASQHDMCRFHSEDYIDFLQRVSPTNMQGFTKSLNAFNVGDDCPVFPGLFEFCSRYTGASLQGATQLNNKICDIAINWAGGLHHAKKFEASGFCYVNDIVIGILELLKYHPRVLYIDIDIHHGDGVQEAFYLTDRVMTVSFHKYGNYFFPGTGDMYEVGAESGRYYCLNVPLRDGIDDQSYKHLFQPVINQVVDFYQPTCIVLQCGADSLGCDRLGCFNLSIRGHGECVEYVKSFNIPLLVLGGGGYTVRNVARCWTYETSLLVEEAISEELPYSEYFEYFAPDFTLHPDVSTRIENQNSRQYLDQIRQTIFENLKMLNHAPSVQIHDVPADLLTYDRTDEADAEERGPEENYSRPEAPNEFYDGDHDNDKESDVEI

As for `COc1ccc(C(=O)c2ccc3c(ccn3Cc3ccc(C(=O)NO)cc3)c2)cc1`, the IC50 against Histone deacetylase 3 amounted to 4.15 µM; in test [5], 0.00392 µM; against Histone deacetylase 1, 2.19 µM. Further, the Ratio IC50 in the test filed under Homo sapiens [1] amounted to 15300; in the test listed under Homo sapiens [2], 559; in the test filed under Homo sapiens [6], 145. Also, the inhibition result in test [3] and in test [4] was “Active” each time.

With `O=C(NO)c1ccc(Cn2ccc3cc(C(=O)c4ccc(Cl)cc4)ccc32)cc1`, the IC50 was found to be 6.62 µM against Histone deacetylase 3, 0.00673 µM in test [5] and 4.78 µM against Histone deacetylase 1. For the same molecule, the results for the Ratio IC50 in the test filed under Homo sapiens [1], in the test filed under Homo sapiens [2] and in the test filed under Homo sapiens [6] were above 14900, 710 and 312, respectively. The inhibition entry in test [3] and in test [4] was “Active” in each case.

`O=C(NO)c1ccc(Cn2ccc3cc(C(=O)c4ccc(F)cc4)ccc32)cc1`: the IC50 against Histone deacetylase 3 was found to be 4.4 µM; in test [5] it was 0.00925 µM; at Histone deacetylase 1 it was 3.3 µM. Further, the values for the Ratio IC50 in the test filed under Homo sapiens [1], in the test filed under Homo sapiens [2] and in the test filed under Homo sapiens [6] were above 10800, 357 and 552, respectively. In addition, the inhibition entry in test [3] and in test [4] was “Active” throughout.
